The whole screen tested about 340,000 compounds, of which about 1,100 (0.32%) were called active.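 Rule for the calls: active = inhibition above a set limit, near 3 SD of compounds lacking own fluorescence (cut at about 54% in these data); inactive = the rest.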 Shown is part of a subset that was picked to be rich in actives.

For this experiment, the system named is beta-arrestin 1 C-terminal peptide binding to AP2 beta2-adaptin appendage (human). In words: inhibitors of beta-arrestin/AP2 binding, primary screen, biochemical, GPCR trafficking, flow cytometry (AID 504490).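 Note: plate controls were DMSO wells for no effect and 5 µM unlabelled arrestin peptide for full effect.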 Particulars: FITC-arrestin peptide / GST-AP2 beads, at 10 µM, hits give high values, AP2 beta2 appendage carries R879A mutation. The gist of the method:
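System: GST-AP2 R879A glutathione beads; medium: PBS, Tween 20 0.05%, BSA 0.1%; reagent: fluorescein-tagged arrestin peptide at 50 nM final; schedule: pre-incubation 12 min, peptide binding 1 h, room temperature; detection: flow cytometry, FL1 (488/535 nm); read-out: inhibition as reduced fluorescein signal on beads, percent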
Background: Flow cytometry measures light scatter and fluorescence of single cells or particles in a stream.
Regarding `CCC1(CC)NC(=O)N(CC(=O)OCC(=O)NC(=O)c2ccccc2)C1=O`, the inhibition – broadly, the drop in the measured response relative to a control, in per cent – was 5.01% (inactive).

Consider `COc1ccc(CN2CCN(C(=O)CCC(=O)Nc3nnc(C(C)C)s3)CC2)cc1F`, for which the inhibition is 17.3% (inactive).

In the case of `Cc1cc(/C=C2\SC(=O)N(C)C2=O)c(C)n1-c1cccc(C(=O)O)c1`, the inhibition was 54.7% (active).

Consider `COc1ccc(-c2nnc(-c3ccc4ccccc4c3)o2)cc1`, for which the inhibition is 5.64% (inactive).

On to `O=C(NNc1cc(Cl)cc(Cl)c1)c1c(F)cccc1Cl`, for which the inhibition was -11.9% (inactive).

On to `CC(=O)OC1CCC2C3CCC4=C(CC(F)C(=O)C4)C3CCC12C` (stereo unspecified), for which the inhibition is -26.5% (inactive).

In the case of `COCCNC(=O)c1snc2ccc(Cl)cc12`, the inhibition is 2.57% (inactive).

In the case of `CC(NCCc1ccc(S(N)(=O)=O)cc1)C(=O)NCc1ccccc1` (stereo unspecified), the inhibition was 57.4% (active).

Take `NS(=O)(=O)c1ccc(CNC(=O)c2cccc(Oc3ccccc3)c2)cc1`: the inhibition is 10.4% (inactive).

In the case of `C/C(Cl)=C\Cn1c(Nc2cccc(C)c2)nc2c1c(=O)n(C)c(=O)n2C`, the inhibition was -6.48% (inactive).

For `O=C(CN1C(=O)COc2ccc(Cl)cc21)Nc1ccc(N2CCOCC2)cc1`, the inhibition was 3.15% (inactive).

For the compound `CCC(=O)Nc1nc2ccccc2n1Cc1ccccc1C`, the inhibition is 69.6% (active).

Turning to `O=C(OCc1nc2ccccc2[nH]1)C1CCCCC1`, the inhibition is -0.04% (inactive).

As for `Cc1cccn2c(=O)c(/C=C(\C#N)S(=O)(=O)c3ccc(Cl)cc3)c(N3CCC(C(N)=O)CC3)nc12`, the inhibition is 3.53% (inactive).

On to `CCNc1c(NS(=O)(=O)c2ccc(C3CCCCC3)cc2)c(=O)oc2ccccc12`, for which the inhibition is 27.9% (inactive).

As for `O=c1[nH]c2ccccc2n2c(-c3ccccc3)nnc12`, the inhibition was 55.3% (active).

Turning to `COc1ccc([C@H]2CC(=O)C=C(c3ccc(C)cc3)C2)cc1`, the inhibition is 18.7% (inactive).

`CCCCNc1nc2c(c(=O)n(C)c(=O)n2C)n1Cc1cccc(OC)c1`: the inhibition is 13.6% (inactive).

Consider `CN1CCN(c2ccc(NC(=O)c3cc(Cl)c4c(c3)OCCO4)cc2)CC1`, for which the inhibition is 30.2% (inactive).

Take `COc1cccc(CNC(=O)C2CC(=O)N(C3CCCCCCC3)C2)c1` (stereo unspecified): the inhibition was -10.2% (inactive).

Consider `O=C(COc1ccc(F)cc1Br)NCC1COc2ccccc2O1` (stereo unspecified), for which the inhibition is 0.24% (inactive).

Take `Cc1ccccc1NC(=O)CCNS(=O)(=O)c1ccc2[nH]c(=O)oc2c1`: the inhibition is -8.2% (inactive).

For `NS(=O)(=O)c1ccc2nc(NC(=O)C3=COCCO3)sc2c1`, the inhibition was 58.1% (active).

On to `Cn1cc(CCC(=O)N2CCCC(C(=O)c3ccc(C(C)(C)C)cc3)C2)cn1` (stereo unspecified), for which the inhibition was 5.89% (inactive).

For the compound `CC(C)(C)c1ccc(C(=O)NCCn2c(N)c(C#N)c3nc4ccccc4nc32)cc1`, the inhibition is 94.7% (active).

As for `CC(C)(Oc1ccc(Cl)cc1)C(=O)OCC(=O)NCCc1ccc(S(N)(=O)=O)cc1`, the inhibition is 19% (inactive).

As for `NS(=O)(=O)c1ccc(CCNC(=O)CNC(=O)Cc2ccccc2)cc1`, the inhibition is 3.4% (inactive).

For `O=C(Nc1ccccc1N1CCOCC1)c1ccncc1`, the inhibition is -0.66% (inactive).

Consider `O=C(CSc1nnc(-c2ccncc2)n1C1CCCCC1)Nc1ccccc1`, for which the inhibition was 0.57% (inactive).

On to `Cc1cc(C(=O)OCC(=O)c2c(N)n(C)c(=O)n(C)c2=O)c(C)o1`, for which the inhibition was 104% (active).

In the case of `COc1ccc(C2(CNC(=O)C(c3ccccc3)c3ccccc3)CCOCC2)cc1OC`, the inhibition is -2.16% (inactive).

As for `CCOc1ccccc1OCC(=O)Nc1ccccc1C(=O)NC1CC1`, the inhibition is -8.99% (inactive).

`COc1ccc(C2NC(=O)c3ccccc3N2)cc1` (stereo unspecified): the inhibition is 26.1% (inactive).

On to `COc1ccccc1CNC(=O)c1cc(=O)c2ccccc2o1`, for which the inhibition is 2.61% (inactive).

With `O=C(c1ccc(Cl)s1)N(Cc1nnc(-c2ccccc2Cl)o1)C1CC1`, the inhibition was -9.93% (inactive).

As for `O=C(CCCNS(=O)(=O)c1cccc2nsnc12)NCCN1CCN(c2ccccc2F)CC1`, the inhibition was 5.08% (inactive).

`Cn1ccsc1=NC(=O)c1cc(S(=O)(=O)N2CCOCC2)ccc1Cl`: the inhibition is -5.18% (inactive).

Consider `COc1ccc(-c2[nH]ncc2CN(C)Cc2c(C)n[nH]c2C)c(OC)c1`, for which the inhibition is 6.55% (inactive).

Consider `O=C(CCNC(=O)c1ccccc1Cl)NCc1ccco1`, for which the inhibition was -2.42% (inactive).

Consider `Cc1cccn2c(=O)c(/C=C(\C#N)C(N)=O)c(N3CCCCCC3)nc12`, for which the inhibition is -21.3% (inactive).

In the case of `Cc1nc2c(ncn2-c2ccccc2)c(=O)n1NC(=O)CN1CCCC1`, the inhibition was -8.96% (inactive).

Consider `COc1cccc(OCC(O)CNC(=O)c2oc3c(C)c(C)ccc3c2C)c1` (stereo unspecified), for which the inhibition is 2.32% (inactive).

For `CC(C)C[C@H](NC(=O)N1CCn2c1nc1ccccc12)C(=O)NC1CC1`, the inhibition was 60.8% (active).

On to `CCN(CC)Cc1c(C(=O)N/N=C/c2cccc(OCc3ccc(F)cc3)c2)nnn1-c1nonc1N`, for which the inhibition is -0.16% (inactive).

In the case of `Cc1ccc(C)c(NC(=S)NNC(=S)Nc2ccc(C(C)C)cc2)c1`, the inhibition was 60.6% (active).

In the case of `O=C(NCCc1ccccn1)c1cc(-c2ccc(Cl)cc2)nc2ccccc12`, the inhibition is 13.5% (inactive).

Turning to `CC(NC(=O)c1cc2cc(Cl)ccc2oc1=N)c1ccccc1` (stereo unspecified), the inhibition is 56% (active).

Consider `CC(Oc1ccccc1)C(=O)Nc1c2c(nn1-c1ccccc1)CS(=O)C2` (stereo unspecified), for which the inhibition is 4.67% (inactive).

For `O=C(NCc1ccco1)c1ccc(CS(=O)(=O)Cc2ccc(F)cc2)o1`, the inhibition is 97% (active).

Consider `CC(=O)NCCNC(=O)c1cc(-c2cccc3ccccc23)nc2ccccc12`, for which the inhibition is 60.3% (active).

Turning to `O=C(C1CCCN1S(=O)(=O)c1ccc(Br)cc1)N1CCOCC1` (stereo unspecified), the inhibition is -2.49% (inactive).

Consider `COc1cc2c(cc1NC(=O)COC(=O)/C=C/c1ccccc1)oc1ccccc12`, for which the inhibition was 105% (active).

In the case of `COC(=O)CN1C(=O)[C@H]2[C@@H](/C=C/c3ccccc3)N3C(=O)CN(Cc4ccccc4)C(=O)[C@@]3(Cc3ccccc3)[C@H]2C1=O`, the inhibition is -5.14% (inactive).

For `CC1CN(C(=O)c2ccccc2NS(=O)(=O)c2cccc([N+](=O)[O-])c2)CC(C)O1` (stereo unspecified), the inhibition is 2.09% (inactive).

Take `CN(C(=O)COC(=O)c1cc(=O)[nH]c2ccccc12)C1CCCCC1`: the inhibition is 54.7% (active).

On to `CC(C)(C)OC(=O)N1CCC(NC(=O)c2[nH]cnc2C(=O)N[C@@H](Cc2ccccc2)C(=O)OCc2ccccc2)CC1`, for which the inhibition was 9.22% (inactive).

Take `Cc1ccc(C)c(N(CC(=O)NCc2ccco2)C(=O)CCC(=O)Nc2ccccn2)c1`: the inhibition was -8.6% (inactive).

In the case of `Cc1csc(NC(=O)C2=COCCO2)n1`, the inhibition is 17.8% (inactive).

Take `CC12COC3(C(=O)Nc4ccc(Cl)cn4)CC1CCC32C` (stereo unspecified): the inhibition was 1.37% (inactive).

On to `O=C(NCCc1ccc(Cl)cc1)C1CC(=O)N(C2CCCCC2)C1` (stereo unspecified), for which the inhibition is 6.36% (inactive).

In the case of `C/C(=N\Nc1ccc([N+](=O)[O-])cc1)c1ccc(-n2nncc2C(C)(C)C)cc1`, the inhibition is 93.7% (active).

For `Cc1ccc(NS(=O)(=O)c2cn(C)c(=O)n(C)c2=O)c(C)c1`, the inhibition was -3.22% (inactive).

As for `CCCCN(CC)CCNC(=O)CCNC(=O)Cn1ccc2ccccc2c1=O`, the inhibition is 1.19% (inactive).

As for `Cc1ccc(NC(=S)Nc2ccc(F)cc2)cc1`, the inhibition is 2.86% (inactive).

Consider `CN(C(=O)c1cccc([N+](=O)[O-])c1)c1ccccc1C(=O)NCc1ccccc1`, for which the inhibition is -22.1% (inactive).

For the compound `COc1ccc(NC(=O)c2sc(N3CCOCC3)nc2-c2ccccc2)c(OC)c1`, the inhibition was 18.7% (inactive).

Consider `COc1cccc(/C=C2/SC(=S)N(CC(=O)NC3C=CS(=O)(=O)C3)C2=O)c1` (stereo unspecified), for which the inhibition is -14% (inactive).

With `COc1cc2c(cc1NC(=O)CN1CCN(S(=O)(=O)c3ccc(F)cc3)CC1)oc1ccccc12`, the inhibition was 11.4% (inactive).

As to `O=C1NC(=O)C(CCc2ccccc2)(c2ccccc2)N1` (stereo unspecified), the inhibition is -9.95% (inactive).

`CN(C)c1ccc(C2N(C)C(=O)c3ccccc3N2C)cc1` (stereo unspecified): the inhibition is -7.07% (inactive).

On to `O=C(CN1C(=O)NC2(CCCCCC2)C1=O)NCc1ccc(F)cc1`, for which the inhibition is 13.2% (inactive).

Consider `C=CCOc1c(CNn2cn[nH]c2=S)cccc1OC`, for which the inhibition was 0.65% (inactive).

For the compound `Cc1ccc(OCCCCc2c(C)n[nH]c2C)cc1`, the inhibition was 65.1% (active).

On to `CC(=O)Nc1ccc(NC(=O)CSC2=NS(=O)(=O)c3ccccc3N2)cc1`, for which the inhibition was 22% (inactive).

For `CCOC(=O)c1sc(NC(=O)CSc2nc(O)c(Cc3ccccc3)c(=O)[nH]2)nc1C`, the inhibition was 45.5% (inactive).

For `CCOC(=O)c1ccc(NC(=S)N2CCN(c3ccccn3)CC2)cc1`, the inhibition was -3.13% (inactive).

Consider `O=P(c1ccc2c(c1)OCCO2)(N1CCOCC1)N1CCOCC1`, for which the inhibition was 1.28% (inactive).

As for `Cc1ccc(S(=O)(=O)N2CCN(C(=O)N3CCOCC3)CC2)c(C)c1`, the inhibition is 17.1% (inactive).

Regarding `Cn1c(SCc2nc3ccccc3s2)nnc1-c1ccc2c(c1)OCO2`, the inhibition was -3.99% (inactive).

As to `CN(C)c1ccc(Nc2c3c4c(cccc4n(C)c2=O)C(=O)c2ccccc2-3)cc1`, the inhibition was 63.5% (active).

`Cc1cccc(C(=O)OC(C)CN2CCCC2)c1` (stereo unspecified): the inhibition was 14.8% (inactive).

Consider `CCc1ccccc1OCC(=O)Nc1ccc(C)c(S(=O)(=O)N2CCCCCC2)c1`, for which the inhibition was 10.8% (inactive).

Consider `CC(=O)Nc1ccc(S(=O)(=O)N2CCC(N(C)CCC(C)C)CC2)cc1`, for which the inhibition was -0.3% (inactive).

For the compound `COC(=O)c1ccc(CSc2nc3ccccc3c(=O)n2-c2cccc(OC)c2)o1`, the inhibition was 5.8% (inactive).

In the case of `Cc1ccc(S(=O)(=O)N2CCCCC2)cc1NC(=O)CCNC(=O)c1ccccc1`, the inhibition is 2.03% (inactive).

On to `CCCCNC(=O)C1CCCN(S(=O)(=O)c2ccc(S(=O)(=O)NCC(C)C)cc2)C1` (stereo unspecified), for which the inhibition was 4.41% (inactive).

As to `Cc1ccc(CC2C(=O)N(c3ccc(F)cc3)C(=O)C2C)cc1` (stereo unspecified), the inhibition was -10.9% (inactive).

Take `Cn1c(=O)c2c(nc(N/N=C/c3cccs3)n2Cc2ccc(Br)cc2)n(C)c1=O`: the inhibition was 70.5% (active).

Take `CC(C)C1C2=C(CC(C)(C)CC2=O)ON1c1ccccc1` (stereo unspecified): the inhibition is 14.7% (inactive).

For the compound `S=c1ccc2ccccc2[nH]1`, the inhibition was -7.56% (inactive).

For the compound `Cc1cc(C)cc(C(=O)NC(=S)Nc2ccc3[nH]c(=O)[nH]c3c2)c1`, the inhibition is 10.9% (inactive).
